Broadly, the IC50 is the midpoint of a concentration-inhibition curve. A higher IC50 goes with weaker potency in that assay. The inhibition is the drop in the measured response relative to a control, in per cent. Low values mean little suppression, high ones strong suppression.

3 molecules from ChEMBL document CHEMBL1129944, “[[(Arylpiperazinyl)alkyl]thio]thieno[2,3-d]pyrimidinone derivatives as high-affinity, selective 5-HT1A receptor ligands” (J Med Chem, 1997) can be followed below.

In experiment [1] the target is T1, Adrenergic receptor alpha-1 (Rattus norvegicus, UniProt P15823+P23944+P43140).
T1 sequence (P15823 whole entry): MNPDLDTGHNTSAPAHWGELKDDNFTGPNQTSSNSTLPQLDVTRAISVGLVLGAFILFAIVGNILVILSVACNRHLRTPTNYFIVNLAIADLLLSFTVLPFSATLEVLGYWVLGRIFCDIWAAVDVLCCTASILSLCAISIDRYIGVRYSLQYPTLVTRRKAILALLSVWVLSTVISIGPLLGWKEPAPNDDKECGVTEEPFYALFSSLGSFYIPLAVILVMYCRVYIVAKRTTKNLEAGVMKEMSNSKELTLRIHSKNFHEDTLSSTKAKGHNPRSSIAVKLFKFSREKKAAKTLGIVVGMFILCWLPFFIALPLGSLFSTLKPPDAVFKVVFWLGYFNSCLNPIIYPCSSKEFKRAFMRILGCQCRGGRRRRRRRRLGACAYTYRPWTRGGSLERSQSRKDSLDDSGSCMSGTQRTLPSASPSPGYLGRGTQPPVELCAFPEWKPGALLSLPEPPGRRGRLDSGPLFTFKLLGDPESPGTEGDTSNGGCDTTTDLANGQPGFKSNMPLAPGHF
T1 sequence (P23944 whole entry): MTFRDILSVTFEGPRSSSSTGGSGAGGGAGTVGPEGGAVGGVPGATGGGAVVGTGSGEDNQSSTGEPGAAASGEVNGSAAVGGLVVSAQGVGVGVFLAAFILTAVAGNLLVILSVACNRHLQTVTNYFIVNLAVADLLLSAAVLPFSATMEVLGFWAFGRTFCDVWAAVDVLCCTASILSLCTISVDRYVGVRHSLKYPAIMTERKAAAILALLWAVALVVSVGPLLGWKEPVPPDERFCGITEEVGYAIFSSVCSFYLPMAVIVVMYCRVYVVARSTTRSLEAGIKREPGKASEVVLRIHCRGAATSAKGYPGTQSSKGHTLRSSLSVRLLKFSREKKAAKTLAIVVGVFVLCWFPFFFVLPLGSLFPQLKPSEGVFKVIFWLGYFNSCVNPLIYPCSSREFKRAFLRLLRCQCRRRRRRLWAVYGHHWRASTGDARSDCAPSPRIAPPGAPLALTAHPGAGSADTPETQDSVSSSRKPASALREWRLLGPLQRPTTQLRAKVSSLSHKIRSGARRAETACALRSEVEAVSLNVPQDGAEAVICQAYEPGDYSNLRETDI
T1 sequence (P43140 whole entry): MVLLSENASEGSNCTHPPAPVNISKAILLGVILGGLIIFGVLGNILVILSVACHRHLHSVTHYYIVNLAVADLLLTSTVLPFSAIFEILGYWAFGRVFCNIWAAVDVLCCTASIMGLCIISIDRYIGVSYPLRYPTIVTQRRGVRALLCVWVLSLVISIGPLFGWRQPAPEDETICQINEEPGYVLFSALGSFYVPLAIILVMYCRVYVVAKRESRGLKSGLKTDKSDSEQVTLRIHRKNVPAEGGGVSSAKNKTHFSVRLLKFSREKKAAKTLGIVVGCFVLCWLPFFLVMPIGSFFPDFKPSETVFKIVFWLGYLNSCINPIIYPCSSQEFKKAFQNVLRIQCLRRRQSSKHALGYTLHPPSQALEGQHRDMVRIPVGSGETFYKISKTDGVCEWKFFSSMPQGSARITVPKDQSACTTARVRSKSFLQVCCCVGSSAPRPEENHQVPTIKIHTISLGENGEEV
The experiment can be described thus: In vitro inhibitory concentration against radioligand [3H]prazosin binding to alpha-1 adrenergic receptor in rat cortical membrane. Format: cell membranes. In short, it runs like this: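 Male CRL:CD(SD)BR-COBS rats (~150 g) were decapitated. Cortex was homogenized in 50 mM Tris-HCl pH 7.4, spun at 50000g, given 10 min at 37 °C and washed. Incubation buffer had 0.1% ascorbic acid and 10 μM pargyline. GF/B filtration and scintillation counting; IC50 from dose-inhibition curves.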

Experiment [2] deals with 5-hydroxytryptamine receptor 1B (Rattus norvegicus, UniProt P28564). The experiment can be described thus: In vitro inhibitory concentration against radioligand [3H]5-HT binding to 5-hydroxytryptamine 1B receptor in rat striatal membrane. It is filed as cell membranes, Striatum. In outline:
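Striatum came from decapitated male rats (~150 g). Membranes were washed in 50 mM Tris-HCl pH 7.4 with a 10 min preincubation at 37 °C. Incubation buffer had 4 mM CaCl2, 0.1% ascorbic acid and 10 μM pargyline. [3H]5-HT 2 nM final, 30 min at 25 °C; nonspecific binding with 5-HT 10 μM. Bound ligand collected by filtration and scintillation-counted; IC50 by curve fitting.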

The target of experiment [3] is 5-hydroxytryptamine receptor 1B (Rattus norvegicus) (UniProt P28564). The experiment can be described thus: Compound at 10E-5 M was tested in vitro for the inhibition of radioligand [3H]5-HT binding to 5-hydroxytryptamine 1B receptor in rat striatal membrane. Format: cell membranes. To be noted: Striatum.
Sequence of 5-hydroxytryptamine receptor 1B (Rattus norvegicus) (P28564 whole entry): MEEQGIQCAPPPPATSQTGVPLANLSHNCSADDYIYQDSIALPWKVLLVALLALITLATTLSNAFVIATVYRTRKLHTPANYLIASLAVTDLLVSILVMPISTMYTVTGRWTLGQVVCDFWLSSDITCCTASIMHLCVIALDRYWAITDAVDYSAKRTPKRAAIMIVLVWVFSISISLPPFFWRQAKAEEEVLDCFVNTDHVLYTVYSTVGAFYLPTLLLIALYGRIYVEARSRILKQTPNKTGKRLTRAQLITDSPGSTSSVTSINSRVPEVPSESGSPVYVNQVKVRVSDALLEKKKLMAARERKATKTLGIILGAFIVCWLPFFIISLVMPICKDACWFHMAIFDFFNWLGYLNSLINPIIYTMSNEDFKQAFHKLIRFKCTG
Experiment [4] deals with Serotonin 1a (5-HT1a) receptor/Adrenergic receptor alpha-1 (Rattus norvegicus) (UniProt P15823+P23944+P43140+P19327). In words: Selectivity for alpha-1-adrenergic receptor to that of 5-HT1A receptor. It is filed as protein assay. In outline: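 Ratio of IC50 at α1-adrenoceptors ([3H]prazosin, rat cortex) to IC50 at 5-HT1A receptors ([3H]-8-OH-DPAT, rat hippocampus). Each IC50 came from radioligand displacement curves.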

Sequence of 5-hydroxytryptamine receptor 1B (P28564 whole entry): as above

As for `COc1ccccc1C1CCN(CCCSc2nc3sc(C)c(C)c3c(=O)n2N)CC1`, the values for the IC50 in experiment [1] and in experiment [2] were 36 nM and 1400 nM, respectively.

With `COc1ccccc1N1CCN(CCCSc2nc3sc(C)c(C)c3c(=O)n2N)CC1`, the results for the IC50 in experiment [1] and in experiment [2] were 7.3 nM and 700 nM, respectively.

With `Cc1sc2nc(SCCCN3CCN(c4ncccn4)CC3)n(N)c(=O)c2c1C`, the inhibition in experiment [3] is < 50%. The molecule also displayed a Selectivity in experiment [4] of 74. For the same molecule, the IC50 in experiment [1] stood at 506 nM.
